Assay: Toxicity liver stage against HepG2, at 10uM
Format: cell-based
Design: test concentration 10 uM, cell line HepG2-A16-CD81EGFP
Conditions: human, HepG2-A16-CD81EGFP cells; read-out: INHIBITION
Outline: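 Uninfected HepG2-A16-CD81EGFP cells, 3 × 10^3 per well, 1536-well, plated on prespotted compound at 10 μM final, parasite-free screening media added to match infected plates; puromycin 10 μM positive, DMSO 0.5% negative; run in parallel with 48 h PbLuc assay at 37 °C, 5% CO2; viability by CellTiter-Glo luminescence, normalized to controls.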

Compound	cytotoxicity at 10 µM
CCC[C@@H]1CN(S(=O)(=O)c2ccc(OC)c(OC)c2)C[C@H]1NC(C)=O	3.06%
CCN1CCCN(S(=O)(=O)c2cc3ccccc3o2)CC1	3.53%
Cc1cccc(CNCc2ccc(NC(=O)NC(C)C)cc2)c1	-3.03%
Cc1ccc(NC2CCN(C(=O)COCC(F)(F)F)CC2)nn1	6.38%
CCN(CC)C(CNC(=O)c1cccnc1-n1cncn1)c1ccsc1 (stereo unspecified)	-146%
CN1CCN(S(C)(=O)=O)c2ccc(F)cc21	-4.12%
c1csc(CN2C[C@H](OCC3CC3)[C@H]3COC[C@H]32)n1	2.57%
Cc1nnc(N2CC[C@H]3O[C@H](C(=O)NCc4ccccn4)CC[C@H]32)s1	-66.4%
CC(C)N1CCO[C@H]2CN(C(=O)Cc3ccsc3)C[C@H]21	11.4%
CN1CCN(Cc2cnn(-c3ccccc3Cl)c2)[C@H]2CS(=O)(=O)C[C@H]21	6.19%
CN(C)CCN1C(=O)CCC12CCCN(C(=O)c1ccncc1F)C2 (stereo unspecified)	3.06%
Cc1noc(NCc2ccc(F)cc2F)n1	-4.49%
c1ccc(Cc2noc(CN3CCCC(Cn4cncn4)C3)n2)cc1 (stereo unspecified)	-2.38%
Cc1nnc(C(NS(=O)(=O)c2cc(C#N)ccc2C)C(C)C)[nH]1 (stereo unspecified)	4.98%
CC(C)(C)OC(=O)N1CCN(C(=O)CCn2cccn2)CC1	-14.6%
c1cc(COC[C@]23COC[C@H]2CN(Cc2ccsc2)C3)ccn1	-90.9%
CCN1CC2(CC1=O)CN(C(=O)NC(C)C)CCN(S(C)(=O)=O)C2 (stereo unspecified)	-3.67%
CCS(=O)(=O)NCC(=O)N1CC2(CCCC2)c2c(F)cccc21	1.56%
CC(C)Oc1ncccc1CNC(=O)c1cnccn1	-10.2%
Cc1cccc(NC(=O)CN(C)C(=O)c2ccc(OC(C)C)nc2)n1	-8.99%
N#CC1COCCN1C(=O)c1ccc2cc[nH]c2c1 (stereo unspecified)	7.75%

Compound	cytotoxicity at 10 µM
COc1cccc2c1OCCCN(c1nc(C)nc3c1CCNCC3)C2	-10.6%
Cc1cc(CN(C)CC2(O)CCCN(CCC3CCCCC3)C2=O)no1 (stereo unspecified)	-14.4%
Cc1nn(CCC#N)c(C)c1CCC(=O)N(C)Cc1ccc(F)cc1F	-1.31%
CC(NC(=O)NCCCc1n[nH]c(N)c1C#N)c1cccs1 (stereo unspecified)	-6.8%
COc1cc(C2SCC(=O)Nc3[nH]ncc32)c(OC)c2c1OCO2 (stereo unspecified)	6.63%
Oc1nnc(-c2cccs2)c2sc(N3CCCCC3)nc12	7.52%
O=S(=O)(c1cccc(F)c1)N1C[C@@H]2COC[C@]2(COCC2CC2)C1	12.5%
O=C(NCCc1csc(-c2ccncc2)n1)C1CC(=O)N(C2CC2)C1 (stereo unspecified)	-8.44%
COc1ccc2c(OCC(=O)NC(C)(C)C)ccnc2c1	-2.04%
O=C(c1cccc(F)c1)N1CCC2(CC1)CN(c1ccccn1)CCO2	-74.1%
CCOCc1ncn2c1CN(C(=O)c1ccoc1)CC2	-72.6%
CCOCCN1CCN(CCOCC(F)(F)F)CC1	1.83%
CC(NCCCN1CCCC1=O)c1cc(Br)ccc1F (stereo unspecified)	1.63%
O=C(COc1cccc(Br)c1)N1CCOCC1c1ncon1 (stereo unspecified)	-9.36%
CCn1cnnc1CN(C)c1nccc(C2CCCC2)n1	0.998%
CC(C)c1ncncc1C(=O)NCCN1CCOCC1	-0.103%
COCCN1CCC(CNc2nc3ccccc3o2)CC1	-53.6%
CN(C)[C@@H]1CN(C(=O)Cc2cccc(F)c2)[C@@H]2CCCO[C@H]12	1.37%
CC(C)NC(=O)C1(CC2CC(c3ccc(F)cc3)=NO2)CCNCC1 (stereo unspecified)	-8.54%
CN(C)c1cc2c(nn1)CCN(C(=O)c1cc3c(s1)CCC3)C2	-6.97%
CC(=O)Nc1nc(C(=O)NCCOc2cccc(F)c2)cs1	7.9%

Compound	cytotoxicity at 10 µM
c1ccc(-c2noc(C3CCN(CCn4cccn4)CC3)n2)cc1	2.86%
c1cncc(COCc2cncc3c2CCN(Cc2ccoc2)C3)c1	-109%
CC(C)NC(=O)CN(C)C(=O)c1c(Cl)c2ccccc2n1C	5.26%
CC(C)(C)c1noc(CCCC(=O)N2CCNC(=O)CC2)n1	-7.49%
CN(C)CCNc1cc(-c2ccc[nH]c2=O)c2cc[nH]c2n1	9.26%
Cc1occc1C(=O)N1C[C@@H](OCc2cccnc2)[C@H]2OCCC[C@@H]21	3.16%
NC(=O)C1CCN(C(=O)c2cccc(CN3CCOCC3)c2)CC1	-20%
CCc1noc(CN(C)CCC(=O)Nc2ccc(Cl)cc2)n1	2.78%
CN(C)[C@@H]1COC[C@@H]2CN(Cc3ccc4c(c3)OCO4)C[C@@H]21	2.02%
Cc1ncoc1C(=O)N1CCCC(c2ccc3c(N)nn(C)c3n2)C1 (stereo unspecified)	2.76%
CC(C)OC(=O)N1CCC(c2nnc(Cn3ccnc3)n2C)CC1	-120%
CCOc1ccc(C2CC(=O)Nc3c2c(=O)nc2sccn32)cc1 (stereo unspecified)	-12.7%
Cc1ccc(CN2CCCC(c3nnc(CN4CCCC4)n3C)C2)s1 (stereo unspecified)	0.9%
Cc1cnn(CC2CCCN2Cc2noc(C(C)(C)C)n2)c1 (stereo unspecified)	-10.7%
CCn1cc(CN2CCCN(C(=O)C3(C)CCOCC3)CC2)cn1	-45.4%
Cc1nnsc1C(=O)N1CCN(CC2CC2)[C@@H]2CS(=O)(=O)C[C@@H]21	0.445%
CCC1CN(C(=O)c2cnc(-c3cnn(C)c3)s2)CCO1 (stereo unspecified)	8.79%
Cc1nc(COC[C@@H]2CC[C@H]3[C@H](CCN3c3ccccn3)O2)cs1	4.06%
Cc1cc(C)nc(N(C)CCN(C)C2CCCC2)n1	-5.88%
CN(Cc1nccs1)C1CCN(c2cccc(-c3cscn3)c2)CC1	-1.26%
CC(C)c1ccc(OCC(=O)N2CCOCC2c2ncon2)cc1 (stereo unspecified)	-9.01%

Compound	cytotoxicity at 10 µM
CCNC(=O)Cc1n[nH]c(-c2cncc(Br)c2)n1	1.2%
CN(Cc1ccccc1)c1ncccc1CNC1CN2CCC1CC2 (stereo unspecified)	1.63%
CCN(C)C1CCCc2nc(C)sc21 (stereo unspecified)	-0.887%
CCC(CNS(C)(=O)=O)Oc1ccccc1C (stereo unspecified)	17.3%
Cc1ccc(N2CCC(NCc3cnc(C4CCC4)s3)CC2)nc1	6.75%
O=C(c1sccc1-n1cnnn1)N1CCC2(CCCCC2)CC1	9.09%
Cn1c(Cn2cccn2)nnc1C1CCN(Cc2ccccc2Cl)CC1	-0.4%
Cc1cc(C)cc(NCCC(=O)NC2CCN(C(=O)C3CC3)CC2)c1	2.4%
CS(=O)(=O)c1cncnc1C1CCCN(C(=O)NCc2ccccc2)C1 (stereo unspecified)	-0.375%
Cn1c(CN2CCOCC2)nnc1C1CCCN(CC(N)=O)C1 (stereo unspecified)	5.23%
c1ccc(CN2CCC3(CC2)CCN(Cc2cccnc2)C3)nc1	-78.6%
N#Cc1cccc(OCCCN2CCN(C(=O)c3ccoc3)CC2)c1	3.57%
CC(NC(=O)CSCC(N)=O)c1ccccc1Oc1ccccc1 (stereo unspecified)	4.84%
O=C(Nc1cc(C(F)(F)F)c[nH]c1=O)C1CCNCC1	6.01%
COCC(=O)N1CCCC1c1cccc(Cc2ccccc2F)n1 (stereo unspecified)	-37.7%
CN1C[C@@H](N)C[C@H]1C(=O)N1CCC(CCCc2ccccc2)CC1	-8.29%
CN(C)CC1(O)CCN(C(=O)Cc2ccc3ccccc3c2)C1 (stereo unspecified)	-6.77%
Cc1ncccc1Oc1nccnc1C1CCN(S(C)(=O)=O)CC1	-7.88%

— ChEMBL document CHEMBL4513216, “Probing the Open Global Health Chemical Diversity Library for Multistage-Active Starting Points for Next-Generation Antimalarials” (ACS Infect Dis, 2020)
